# Screening data as filed in PubChem BioAssay.
# Only some compounds are listed: those with a hit (about 6.6% of all), similar ones and a draw of the others.
# Lung fibro prol – antiproliferative effect on LL 47 fibroblasts – human, LL 47 cells, CellTiter-Glo luminescence, primary screen | LL 47 human lung fibroblast viability, ATP luminescence; active compounds read low | viability, % at 10 µM | hit rate 1.1% among 85,000;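 active = viability at or below 50% in the single dose screen; inactive = viability above 50%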;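 note: compound exposure lasted 72 h before the ATP readout; 100% = median luminescence of untreated cell-only wells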
#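 Times – overnight cell rest, 72 h compound treatment at 37 °C · Test system – human lung fibroblast line LL 47, low passage · Amount – 1,150 cells in each well · Controls – cell-only wells, no compound · Doses – 0.1% DMSO in all compound wells · Measured by – CellTiter-Glo luminescence · Buffer or medium – IMEM plus 15% FBS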
# HUVEC prolif 384 – inhibitors of HUVEC proliferation, primary screen, cell-based, 384-well; CellTiter-Glo luminescence, 72 h; active compounds read low; viability, % at 10 µM (by protocol); hit rate 1.1% among 86,000;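 active = viability at or below 30%; inactive = viability above 30%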;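 note: 100% = median luminescence of DMSO-only cell control wells on each plate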
# H69AR growth 86K – proliferation blockers of H69AR lung cancer cells, primary screen, cell-based, human, 86K library; H69AR lung tumor viability, ATP luminescence, 72 h; active compounds read low; viability, % at 10 µM; hit rate 6% among 85,000; AID 598, 2007;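 active = viability at or below 40%; inactive = viability above 40%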;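 note: multidrug resistant small cell line overexpressing MRP-1 efflux transporter; 100% = mean luminescence of untreated control wells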
# Jurkat viability – cytotoxicity toward Jurkat T cells, primary screen, cytotoxicity control, cell-based, Jurkat E6.1, 60K MLSMR library; Jurkat E6.1 viability, ATP luminescence, 48 h; inhibition, % at 4 µM; hit rate 1.2% among 56,000; AID 463, 2006;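 active = inhibition above the mean inhibition of all tested compounds plus 3 SD, cut at about 28% in these data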
# An asterisk follows results filed as active; nt = no result given.
SMILES,Lung fibro prol,HUVEC prolif 384,H69AR growth 86K,Jurkat viability
O=C(CSc1nnnn1-c1cccc2c1CCCC2)N1CCCCC1,96,87,40*,nt
Cc1ccc(C)c(N2CCN(C(=O)C(Cc3ccccc3)n3cccc3)CC2)c1 (centres undefined),90,110,22*,nt
COC(=O)c1[nH]c2c(c1C)C(=O)CC(c1cc(OC)ccc1OC)C2 (centres undefined),52,50,22*,82*
Cc1cc(NCCOCCO)n2ncc(-c3ccc(Cl)cc3)c2n1,41*,41,22*,9
Cc1cc(Oc2ccccc2)nc(OCC#N)n1,102,96,94,2
N#Cc1ccc(-c2ccco2)nc1SCC(=O)c1ccc(Cl)cc1,93,38,6.2*,nt
Nc1ccc2c(c1)C(=O)C(=O)c1ccccc1-2,2.1*,3.1*,0.2*,nt
CCOC(=O)Cc1c(C)nc2c(-c3ccc(Cl)cc3)c(C)[nH]n2c1=O,72,64,39*,nt
Cc1cccc(OCC2=NS(=O)(=O)c3ccccc3N2)c1,102,100,nt,-2
COC(=O)C1CCCN1S(=O)(=O)c1ccc2ccccc2c1 (centres undefined),90,100,33*,5
COc1cc(Cl)c(S(=O)(=O)NCc2cccnc2)cc1Cl,103,103,78,2
Cc1ccccc1-c1nc(CN2CCC(C(=O)NCCCN3CC(C)CC(C)C3)CC2)c(C)o1 (centres undefined),77,14*,64,0
CN(C)S(=O)(=O)c1ccc(S(=O)(=O)NC2CCOC(C)(C)C2)cc1 (centres undefined),91,94,90,nt
Oc1ccccc1-c1cc(-c2ccc3c(c2)OCCO3)n[nH]1,81,49,17*,nt
CCCCc1nc2ccccc2c(=O)n1NC(=O)c1c(O)c2c(n(CC(C)C)c1=O)CCCC2,76,113,9.7*,1
Cc1nc2ccccc2nc(C)c1=NO,93,95,27*,nt
CCOC(=O)N1CCC(N2C(=O)c3ccccc3C2Nc2ccc(Cl)cn2)CC1 (centres undefined),88,83,68,7
CN1C(=O)N(C)C2(c3ccccc3)Nn3c(s/c(=C/c4ccccc4)c3=O)=NC12c1ccccc1 (centres undefined),91,103,38*,nt
CCOc1ccc(C2C=C(c3ccccc3)Nc3ncnn32)cc1 (centres undefined),112,109,105,nt
CCN1/C(=C(\O)c2ccccc2)C(=O)c2ccccc2S1(=O)=O,89,62,33*,14
O=C(Nc1ccc2nc(-c3ccc(Br)o3)[nH]c2c1)c1cccs1,79,59,38*,11
CC(C)Cn1c2c(c(O)c(C(=O)Nc3ncccc3O)c1=O)CCCC2,71,97,66,-4
COC(=O)CSC1=C(C#N)C(=O)NC(c2ccccc2)S1 (centres undefined),7.4*,28*,1.3*,nt
O=C(NCc1ccc2c(c1)OCO2)C1CC(c2ccc(Cl)cc2)=NO1 (centres undefined),105,95,105,nt
O=C(NCC1COc2ccccc2O1)C1CCC(CNc2c(N3CCCCC3)c(=O)c2=O)CC1 (centres undefined),100,86,92,3
SMILES,Lung fibro prol,HUVEC prolif 384,H69AR growth 86K,Jurkat viability
CCOC(=O)c1ccccc1NC(=O)Cn1c(-c2nonc2N)nc2ccccc21,47*,38,27*,98*
COc1ccccc1OC(=O)CN1C(=O)c2ccccc2C1=O,118,98,103,nt
Clc1ccc(-c2nn3c(Cn4cnc5ccccc54)nnc3s2)c(Cl)c1,nt,nt,nt,6
O=C(CSc1ccc2c(c1)OCCO2)Nc1ccc(Cl)cn1,92,19*,99,4
CCC(=NC(C)c1ccccc1)c1c(O)n(C)c(=O)n(C)c1=O (centres undefined),94,93,93,54*
c1ccc2[nH]c(CSc3nc4ccccc4o3)nc2c1,103,87,94,5
COc1ccc(N2CCN(CC(O)COc3ccc4c(c3)CCC4)CC2)cc1 (centres undefined),104,112,85,nt
O=C(Nc1ccccc1)Nc1ccc2snnc2c1,101,53,13*,nt
CCOC(=O)c1ccc(N=C2NC(=O)CS2)cc1,98,91,98,-5
CC(=O)C1C(=O)C=C(c2ccco2)CC1c1ccccc1 (centres undefined),93,104,87,7
